The subject of data set [1] is Vibrio harveyi. Briefly: Toxicity in Vibrio harveyi ATCC BAA-1118 assessed as effect on cell viability after 1.5 hrs by bioluminescence assay. It is filed as organism-based. The procedure, abridged:
(§1)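 V. harveyi BB886 QS reporter was exposed to furanones at various concentrations in the bioluminescence assay. Viable cells were counted as CFU after treatment.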

The subject of data set [2] is Pseudomonas aeruginosa. Briefly: Antibacterial activity against Pseudomonas aeruginosa PAO1 assessed as viability of persister cells at 2 ug/mL after 2 hrs.
For data set [3], the system named is Vibrio harveyi. Briefly: Inhibition of AHL-mediated quorum sensing in Vibrio harveyi ATCC BAA-1118 at 0.5 ug/mL after 1.5 hrs by bioluminescence assay relative to control. The procedure, abridged: (§2)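 V. harveyi BB886 reporter, which emits light in response to extracellular AHL, was incubated with or without furanone at various concentrations (Surette method, modified). Bioluminescence was normalized to viable CFU to give relative bioluminescence versus untreated.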

Data set [4] has as its system Vibrio harveyi. Briefly: Inhibition of AHL-mediated quorum sensing in Vibrio harveyi ATCC BAA-1118 at 10 ug/mL after 1.5 hrs by bioluminescence assay relative to control. The procedure, abridged:
as §2

For data set [5], the system named is Vibrio harveyi. As to the kind of experiment: Toxicity in Vibrio harveyi ATCC BAA-1118 assessed as effect on cell viability at 30 ug/mL after 1.5 hrs by bioluminescence assay. The data set is classed as organism-based. The procedure, abridged:
as §1

Data set [6] has as its system Vibrio harveyi. As to the kind of experiment: Toxicity in Vibrio harveyi ATCC BAA-1118 assessed as effect on cell viability up to 10 ug/mL after 1.5 hrs by bioluminescence assay. The data set is classed as organism-based. The method, boiled down: as §1
For data set [7], the system named is Pseudomonas aeruginosa. As to the kind of experiment: Potentiation of ciprofloxacin-induced antibacterial activity against Pseudomonas aeruginosa PAO1 assessed as persister cells at 2 ug/mL after 3.5 hrs. It is filed as functional, organism-based. The procedure, abridged: (§3)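 Isolated PAO1 persisters were given furanone at 2 µg/mL for 2 h. A portion of each sample then received 200 µg/mL ciprofloxacin for 3.5 h. Surviving persisters were counted as CFU.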

For data set [8], the system named is Pseudomonas aeruginosa. Briefly: Antibacterial activity against Pseudomonas aeruginosa PAO1 assessed as viability of persister cells at 2 ug/mL after 2 hrs. The data set is classed as functional. The method, boiled down: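 Persisters isolated from P. aeruginosa PAO1 per an earlier protocol, exposed to furanone for 2 h. Viability was counted as CFU by plating on LB agar immediately after treatment.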

In data set [9] the test system is Vibrio harveyi. Briefly: Inhibition of AHL-mediated quorum sensing in Vibrio harveyi ATCC BAA-1118 at 30 ug/mL after 1.5 hrs by bioluminescence assay. The procedure, abridged:
as §2

Data set [10] has as its system Vibrio harveyi. Briefly: Inhibition of AHL-mediated quorum sensing in Vibrio harveyi ATCC BAA-1118 after 1.5 hrs by bioluminescence assay. The procedure, abridged: as §2
In data set [11] the test system is Pseudomonas aeruginosa. As to the kind of experiment: Antibacterial activity against Pseudomonas aeruginosa PAO1 assessed as viability of persister cells at 200 ug/mL after 3.5 hrs. It is filed as functional, organism-based. The method, boiled down:
as §3

Data set [12] relates to Pseudomonas aeruginosa. As to the kind of experiment: Potentiation of ciprofloxacin-induced antibacterial activity against Pseudomonas aeruginosa PAO1 assessed as sensitive persister cells at 2 ug/mL after 3.5 hrs. It is filed as functional. The method, boiled down:
as §3

Data set [13] relates to Vibrio harveyi. As to the kind of experiment: Inhibition of AHL-mediated quorum sensing in Vibrio harveyi ATCC BAA-1118 up to 60 ug/mL after 1.5 hrs by bioluminescence assay. The method, boiled down: as §2
In data set [14] the test system is Vibrio harveyi. Briefly: Toxicity in Vibrio harveyi ATCC BAA-1118 assessed as effect on cell viability up to 60 ug/mL after 1.5 hrs by bioluminescence assay. It is filed as organism-based. The procedure, abridged: as §1

Calls of active or inactive are those of the source. The calls are words filed in the database; no cut-off is given here.

The term inhibition denotes the change of the read-out against control, counted positive when it falls. As to `O=C1OC(=C(Br)Br)C=C1C(Br)Br`, in the data set with Vibrio harveyi [1], the Activity entry was “Non-toxic”. Further, the outcome in the data set with Pseudomonas aeruginosa [2] was Active. The inhibition in the data set with Vibrio harveyi [3] came out at 55.9%.
On to `CC1=CC(=C(Br)Br)OC1=O`, for which the inhibition in the data set with Vibrio harveyi [4] is 100%; in the data set with Vibrio harveyi [10] it was “Dose-dependent effect”. Further, the Activity result is given as “Toxic” in the data set with Vibrio harveyi [5] and “Non-toxic” in the data set with Vibrio harveyi [6]. In addition, in the data set with Pseudomonas aeruginosa [7], the outcome was Active. In addition, the result in the data set on Pseudomonas aeruginosa [8] was inactive. The inhibition result with Vibrio harveyi [9] is “Active”.
For the compound `O=C1O/C(=C\Br)C(Br)=C1CBr`, in the data set on Vibrio harveyi [1], the Activity result is given as “Non-toxic”. Moreover, the outcome in the data set on Pseudomonas aeruginosa [2] was Active. In addition, the inhibition result in the data set with Vibrio harveyi [10] was “Active”.
In the case of `O=C(O)c1cn(C2CC2)c2cc(N3CCNCC3)c(F)cc2c1=O`, the result with Pseudomonas aeruginosa [11] was inactive.
Consider `CC1=CC(=O)OC1=O`, for which the Activity entry with Vibrio harveyi [1] is recorded as “Non-toxic”. Also, in the data set with Pseudomonas aeruginosa [2], the result was inactive. Also, in the data set with Vibrio harveyi [10], the inhibition result is “inactive”.
As to `CC1=C(Br)C(Br)(C(Br)Br)OC1=O` (stereo unspecified), in the data set with Vibrio harveyi [1], the Activity result is on record as “Non-toxic”. The outcome in the data set on Pseudomonas aeruginosa [2] was Active. The inhibition entry in the data set with Vibrio harveyi [10] is “inactive”.
On to `CC1=C(Br)C(C(Br)Br)OC1=O` (stereo unspecified), for which the Activity in the data set on Pseudomonas aeruginosa [8] is 64.6%; in the data set with Vibrio harveyi [1], “Non-toxic”; with Pseudomonas aeruginosa [12] it was 99.99%. The inhibition entry with Vibrio harveyi [10] is “inactive”.
For the compound `COC1=CC(=O)OC1`, the inhibition entry in the data set on Vibrio harveyi [13] was “inactive”. In addition, in the data set with Pseudomonas aeruginosa [2], the result was inactive. Besides, the Activity result with Vibrio harveyi [14] is “Non-toxic”.
Consider `O=C1OC(=C(Br)Br)C=C1CBr`, for which, in the data set with Pseudomonas aeruginosa [7], the result was Active. Also, the result with Pseudomonas aeruginosa [8] was inactive. In addition, the Activity result with Vibrio harveyi [1] is given as “Non-toxic”. Besides, the inhibition in the data set on Vibrio harveyi [3] came out at 91.2%.

Values taken from ChEMBL document CHEMBL3091397, “Structural effects on persister control by brominated furanones” (Bioorg Med Chem Lett, 2013).
